In ChEMBL document CHEMBL2010776, “Synthesis and structure elucidation of novel fused 1,2,4-triazine derivatives as potent inhibitors targeting CYP1A1 activity” (Bioorg Med Chem, 2012):

What was measured:
CYP1A1 = target: T1, CYP1A1 (Rattus norvegicus, UniProt P00185); assay: Inhibition of CYP1A1 activity in rat liver microsomes using benzo[alpha]pyrene as substrate at 100 nmol after 10 mins by fluorescence analysis; design: species or system Microsome; conditions: probe benzo[alpha]pyrene
T1 sequence (P00185 whole entry): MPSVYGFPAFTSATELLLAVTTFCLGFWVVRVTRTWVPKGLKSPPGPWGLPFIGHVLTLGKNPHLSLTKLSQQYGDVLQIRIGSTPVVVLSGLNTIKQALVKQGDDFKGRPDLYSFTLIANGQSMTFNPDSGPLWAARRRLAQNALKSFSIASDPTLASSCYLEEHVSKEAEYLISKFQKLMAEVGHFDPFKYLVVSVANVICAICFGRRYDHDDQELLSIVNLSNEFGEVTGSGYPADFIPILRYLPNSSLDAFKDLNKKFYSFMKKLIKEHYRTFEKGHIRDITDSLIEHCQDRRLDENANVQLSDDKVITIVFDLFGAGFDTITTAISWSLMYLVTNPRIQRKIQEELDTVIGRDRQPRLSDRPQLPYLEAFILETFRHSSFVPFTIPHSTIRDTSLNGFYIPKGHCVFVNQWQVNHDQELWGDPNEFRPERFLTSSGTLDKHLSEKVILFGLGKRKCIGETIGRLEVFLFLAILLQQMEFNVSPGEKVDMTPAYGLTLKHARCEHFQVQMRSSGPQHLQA
Procedure, shortened: (§1)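 AHH assay, 1 mL mix: 50 mM Tris–HCl pH 7.4, […], 100 nmol test compound, 0.1 mL microsomal protein (10 mg/mL) from PAH-induced rat liver (105,000 g pellet, resuspended in 0.1 M K phosphate pH 7.4). Started with 100 nmol benzo[a]pyrene, 37 °C 10 min, acetone stop; 3-OH-BaP hexane-extracted, fluorescence ex 396/em 522 nm; percent change in activity.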

Cytochrome P450 1A1 = target: T2, Cytochrome P450 1A1 (Rattus norvegicus, UniProt P00185); assay: Inhibition of CYP1A1 activity in rat liver microsomes using benzo[alpha]pyrene as substrate after 10 mins by fluorescence analysis; design: species or system Microsome; procedure, shortened: as §1
T2 sequence (P00185 whole entry): T1 sequence (P00185 whole entry)

Mus musculus [1] = assay: Acute toxicity in mouse assessed as tolerability up to 150 mg/kg, ip; assay type: organism-based; design: dose 150 mg/kg, route intraperitoneal; conditions: in vivo
Procedure, shortened: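 Mice in groups of six; compound suspended in corn oil and given intraperitoneally at 1, 5, 10, 50 or 150 mg/kg; vehicle-only control group. Body weight recorded before dosing and on days 7 and 14 (termination).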

[2] = Toxicity in po dosed mouse; assay type: organism-based; conditions: in vivo
Mus musculus [3] = assay: Acute toxicity in mouse assessed as tolerability up to 350 mg/kg, po; assay type: organism-based; design: dose 350 mg/kg, route oral; conditions: in vivo

| Structure (SMILES) | inhibition at 10 min (CYP1A1) | IC50 (Cytochrome P450 1A1) | Activity (Mus musculus [1]) | LD50 [2] | Activity (Mus musculus [3]) |
| --- | --- | --- | --- | --- | --- |
| CC(=O)N1N=C2N(N=C(Cc3ccccc3)C(=O)N2N(C(C)=O)C(C)=O)C1c1ccccc1 (stereo unspecified) | 20.6% | 24.2 nM |  |  |  |
| COc1ccc(CC2=NN3C(=NN(C(C)=O)C3c3ccccc3)N(N(C(C)=O)C(C)=O)C2=O)cc1 (stereo unspecified) | 57.6% | 86.7 nM |  |  |  |
| COc1ccc(C2N(C(C)=O)N=C3N2N=C(Cc2ccccc2)C(=O)N3N(C(C)=O)C(C)=O)cc1 (stereo unspecified) | 51.5% | 9.71 nM |  |  |  |
| COc1ccc(CC2=NN3C(=NN(C(C)=O)C3(C)c3ccc(C)cc3)N(N(C(C)=O)C(C)=O)C2=O)cc1 (stereo unspecified) | 48.2% | 10.4 nM |  |  |  |
| CC(=O)NN1C(=O)C(Cc2ccccc2)=NN2C1=NN(C(C)=O)C2(C)c1ccccc1 (stereo unspecified) | 37.9% | 13.2 nM |  |  |  |
| COc1ccc(CC2=NN3C(=NN(C(C)=O)C3(C)c3ccccc3)N(NC(C)=O)C2=O)cc1 (stereo unspecified) | 59.8% | 8.36 nM |  |  |  |
| CC(=O)NN1C(=O)C(Cc2ccccc2)=NN2C1=NN(C(C)=O)C2(C)c1ccc(C)cc1 (stereo unspecified) | 75.6% | 6.62 nM |  |  |  |
| Nn1c(N/N=C2\C(=O)Nc3ccccc32)nnc(Cc2ccccc2)c1=O | 92.2% | 5.42 nM | Non-toxic | > 350 mg/kg | Non-toxic |
| COc1ccc(Cc2nnc(N/N=C3\C(=O)Nc4ccccc43)n(N)c2=O)cc1 | 90.5% | 5.53 nM | Non-toxic | > 350 mg/kg | Non-toxic |
| CC(=O)N1C(=O)C2(c3ccccc31)N(C(C)=O)N=C1N(N(C(C)=O)C(C)=O)C(=O)C(Cc3ccccc3)=NN12 (stereo unspecified) | 64.6% | 7.74 nM |  |  |  |
| COc1ccc(CC2=NN3C(=NN(C(C)=O)C34C(=O)N(C(C)=O)c3ccccc34)N(N(C(C)=O)C(C)=O)C2=O)cc1 (stereo unspecified) | 81.5% | 61.4 nM | Non-toxic | > 350 mg/kg | Non-toxic |
| CC(=O)NN1C(=O)C(Cc2ccccc2)=NN2C1=NN(C(C)=O)C2(C)c1ccc(Cl)cc1 (racemic) | 87.9% | 5.69 nM | Non-toxic | > 350 mg/kg | Non-toxic |
